For 14 compounds, IC50, Activity and inhibition results are on record in ChEMBL document CHEMBL4130384, “Design, synthesis and biological evaluation of novel 2-methoxyestradiol analogs as dual selective estrogen receptor modulators (SERMs) and antiangiogenic agents” (Eur J Med Chem, 2017).

Assay [1] concerns MCF7. Briefly: Antiproliferative activity against human MCF7 cells after 48 hrs by MTT assay. Type of assay: functional, cell-based. The note with it: MCF7, 48 h. The method in brief: (§1)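 Cells grown in RPMI1640 with 10% FBS and penicillin/streptomycin at 37 °C, 5% CO2. Seeded at 1 × 10^5/mL, grown 24 h, then exposed to compound at 1 × 10^-4 to 1 × 10^-7 mol/L for 48 h. Controls received medium with 1% DMSO. MTT 4 h, formazan dissolved in DMSO, absorbance at 490 nm; IC50 derived.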
Background: Formazan colour is commonly taken as a measure of viable cells.

Assay [2] concerns Ishikawa. Briefly: Antiproliferative activity against human Ishikawa cells after 48 hrs by MTT assay. The assay is classed as functional, cell-based. Summed up: as §1
Assay [3] has as its system HUVEC. The assay can be described thus: Antiproliferative activity against HUVEC after 48 hrs by MTT assay. The note with it: Homo sapiens. Type of assay: functional, cell-based. The method in brief: as §1
Assay [4] concerns HepG2. Briefly: Antiproliferative activity against human HepG2 cells after 48 hrs by MTT assay. The assay is classed as functional, cell-based. The note with it: HepG2, 48 h. Summed up: as §1
Assay [5] has as its system PC-3. Briefly: Antiproliferative activity against human PC3 cells after 48 hrs by MTT assay. The settings on record: PC-3, 48 h. The assay is classed as functional, cell-based. Summed up:
as §1

Assay [6] deals with Ishikawa. Briefly: Antiproliferative activity against human Ishikawa cells assessed as suppression of proliferation at 10 uM after 48 hrs by MTT assay relative to control. Type of assay: functional.
For assay [7], the system named is MCF7. Briefly: Cell cycle arrest in human MCF7 cells assessed as G0/G1 phase accumulation at 1 uM after 6 hrs by propidium iodide staining based flow cytometry (reference value: 42.62%). The assay is classed as functional. The method in brief:
(§2)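 MCF-7 cells plated at 3 × 10^5 per well and left overnight, then treated in serum-free medium with a DMSO reference control. Cells fixed in 70% ice-cold ethanol, washed in PBS, stained with propidium iodide at 4 °C. Flow cytometry gave percentages in G1, S and G2/M phases. Mean ± SEM of three independent experiments.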
Background: In flow cytometry, cells or beads pass a laser one at a time.

In assay [8] the test system is MCF7. The assay can be described thus: Cell cycle arrest in human MCF7 cells assessed as S phase accumulation at 1 uM after 6 hrs by propidium iodide staining based flow cytometry (reference value: 33.14%). The assay is classed as functional. The method in brief:
as §2

Assay [9] deals with MCF7. The assay can be described thus: Cell cycle arrest in human MCF7 cells assessed as G2/M phase accumulation at 1 uM after 6 hrs by propidium iodide staining based flow cytometry (reference value: 22.46%). The assay is classed as functional. The method in brief:
as §2

Assay [10] concerns MCF7. Briefly: Cell cycle arrest in human MCF7 cells assessed as G0/G1 phase accumulation at 2 uM after 6 hrs by propidium iodide staining based flow cytometry (reference value: 42.62%). The assay is classed as functional. Summed up: as §2
Assay [11] concerns MCF7. Briefly: Cell cycle arrest in human MCF7 cells assessed as S phase accumulation at 2 uM after 6 hrs by propidium iodide staining based flow cytometry (reference value: 33.14%). The assay is classed as functional. Summed up:
as §2

Assay [12] deals with MCF7. The assay can be described thus: Cell cycle arrest in human MCF7 cells assessed as G2/M phase accumulation at 2 uM after 6 hrs by propidium iodide staining based flow cytometry (reference value: 22.46%). The assay is classed as functional. Summed up:
as §2

Assay [13] relates to MCF7. Briefly: Cell cycle arrest in human MCF7 cells assessed as G2/M phase accumulation after 6 hrs by propidium iodide staining based flow cytometry. Type of assay: functional. The method in brief:
as §2

For assay [14], the target named is T1, Estrogen receptor (Homo sapiens) (UniProt P03372).
T1 sequence (whole entry): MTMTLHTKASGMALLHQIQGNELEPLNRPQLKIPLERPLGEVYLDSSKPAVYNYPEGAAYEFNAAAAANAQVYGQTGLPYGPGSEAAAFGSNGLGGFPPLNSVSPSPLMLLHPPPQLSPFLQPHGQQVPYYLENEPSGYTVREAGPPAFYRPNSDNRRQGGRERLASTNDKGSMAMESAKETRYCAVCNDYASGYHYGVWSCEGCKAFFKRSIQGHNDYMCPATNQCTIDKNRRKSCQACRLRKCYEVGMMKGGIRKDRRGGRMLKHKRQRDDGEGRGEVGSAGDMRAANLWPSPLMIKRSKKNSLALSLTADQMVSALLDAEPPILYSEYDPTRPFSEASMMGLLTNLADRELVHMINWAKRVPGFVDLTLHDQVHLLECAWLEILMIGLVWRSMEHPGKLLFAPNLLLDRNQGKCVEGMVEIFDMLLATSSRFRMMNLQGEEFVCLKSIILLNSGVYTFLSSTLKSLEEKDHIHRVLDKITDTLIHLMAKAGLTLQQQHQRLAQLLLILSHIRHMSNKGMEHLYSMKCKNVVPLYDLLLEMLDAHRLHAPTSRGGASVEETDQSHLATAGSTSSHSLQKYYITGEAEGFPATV
Briefly: Inhibition of estrogen receptor in human MCF7 cells assessed as inhibition of estradiol-induced PgR mRNA expression by RT-PCR method relative to control. Type of assay: cell-based. Summed up:
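MCF-7 cells stimulated with 10 nM E2 and co-treated with compound. PgR mRNA measured by real-time PCR, normalized to GAPDH and quantified by the ΔΔCT method. The 10 nM E2 level was set as 100%. Mean ± SD, n = 3.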

Assay [15] concerns Chorioallantoic membrane. The assay can be described thus: In vivo antiangiogenic activity in chicken fertilized egg chorioallantoic membrane at 40 uM after 72 hrs. The assay is classed as functional, organism-based. The settings on record: Gallus gallus. Summed up: (§3)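 Fertilized eggs incubated 7 days at 37 °C, 5% CO2, with saturated humidity. A ~1 cm2 shell window exposed the CAM. Compounds in DMSO were applied on sterile methyl cellulose filter papers placed on the CAM, with PBS as blank. Window taped shut, eggs incubated 72 h at 37 °C, 60% relative humidity.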

Assay [16] relates to MCF7. Briefly: Effect on AIM2 mRNA expression in human MCF7 cells at 0.5 to 2 uM by RT-PCR method. Type of assay: functional, cell-based. The method in brief: (§4)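 AIM2 mRNA, an ER-independent reference transcript, measured in treated MCF-7 cells by real-time PCR. Normalized to GAPDH and quantified by the ΔΔCT method. Mean ± SD, n = 3.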
The subject of assay [17] is Chorioallantoic membrane. The assay can be described thus: In vivo antiangiogenic activity in chicken fertilized egg chorioallantoic membrane after 72 hrs. The assay is classed as functional, organism-based. The note with it: Gallus gallus. The method in brief: as §3
The subject of assay [18] is MCF7. Briefly: Effect on AIM2 mRNA expression in human MCF7 cells at 2 uM by RT-PCR method. The assay is classed as functional, cell-based. The method in brief: as §4

pIC50: −log10 of the molar value. Active and inactive are the calls of the source. No cut-off for these calls is given here.

In general, pIC50 refers to −log10 of the IC50, conventionally taken in molar units. Lower therefore signals a high IC50. `CN1CCN(CC(=O)Nc2ccc(C(=O)O[C@@H]3C[C@]4(C)[C@@H](O)CC[C@H]4[C@@H]4CCc5cc(O)ccc5[C@H]43)cc2)CC1`: the pIC50 in assay [1] was 4.53; in assay [2], 5.02; in [3], 4.43; in assay [4], 4.82; in assay [5], 4.71. Further, in [6], the result was Active.
Turning to `COc1ccc2c(c1)CC[C@@H]1[C@@H]2[C@H](OC(=O)c2ccc(NC(=O)CN3CCCC3)cc2)C[C@]2(C)[C@@H](OC)CC[C@@H]12`, the pIC50 in assay [1] was 4.86; in [2] it was 5.32; in [3], 5.43; in assay [4], 5.06; in assay [5] it was 4.98. In addition, the outcome in assay [6] was Active.
As to `COCOc1ccc2c(c1)CC[C@@H]1[C@@H]2[C@H](OC(=O)c2ccc(NC(=O)CN(C)C)cc2)C[C@]2(C)[C@@H](OCOC)CC[C@@H]12`, the negative-log IC50 (pIC50) is 4.55 in [1]; 4.55 in assay [2]; 4.75 in assay [3]; 4.63 in [4]; 4.75 in [5]. Further, the outcome in [6] was Active.
Take `COc1cc2c(cc1OC)[C@@H]1[C@@H](CC2)[C@@H]2CC[C@H](OC)[C@@]2(C)C[C@H]1OC(=O)c1ccc(NC(=O)CN2CCCC2)cc1`: the pIC50 in assay [1] is 4.82; in assay [2] it was 5.26; in [3], 5.58; in assay [4] it was 5.52; in assay [5], 5.43. Further, the result in [6] was Active.
Regarding `COc1cc2c(cc1OC)[C@@H]1[C@@H](CC2)[C@@H]2CC[C@H](OC)[C@@]2(C)C[C@H]1OC(=O)c1ccc(NC(=O)CN2CCN(C)CC2)cc1`, the pIC50 was 5.36 in [1]; 5.26 in assay [2]; 5.31 in assay [3]; 5.28 in assay [4]; 5.37 in assay [5]. Also, the result in assay [6] and in assay [15] was Active. For the same compound, the Activity in assay [7] was 25.95%; in [8], 31.14%; in [9] it was 44.06%; in assay [10] it was 17.78%; in assay [11] it was 33.77%; in assay [12], 49.19%. The Activity entry in assay [13] and in [17] was “Dose-dependent effect” each time. Besides, the inhibition entry in assay [14] is “Dose-dependent effect”. For the same compound, the outcome in [16] was inactive.
`COCOc1ccc2c(c1)CC[C@@H]1[C@@H]2[C@H](OC(=O)c2ccc(NC(=O)CN3CCCC3)cc2)C[C@]2(C)[C@@H](OCOC)CC[C@@H]12`: the pIC50 in assay [1] was 4.84; in assay [2] it was 5.14; in assay [3], 5.03; in assay [4] it was 4.60; in assay [5], 4.77. Moreover, the outcome in assay [6] was Active.
As for `COc1ccc2c(c1)CC[C@@H]1[C@@H]2[C@H](OC(=O)c2ccc(NC(=O)CN3CCN(C)CC3)cc2)C[C@]2(C)[C@@H](OC)CC[C@@H]12`, the pIC50 in assay [1] is 4.89; in assay [2] it was 5.12; in assay [3], 5.23; in [4] it was 5.09; in assay [5], 4.74. In [6], the result was Active.
In the case of `COc1cc2c(cc1O)CC[C@@H]1[C@@H]2CC[C@]2(C)[C@@H](O)CC[C@@H]12` [2-METHOXYESTRADIOL], the pIC50 was 5.22 in assay [1]; 5.05 in assay [2]; 4.85 in assay [3]; 4.96 in assay [4]; 4.91 in assay [5]. For the same compound, in [6], the outcome was Active.
Turning to `CN(C)CC(=O)Nc1ccc(C(=O)O[C@@H]2C[C@]3(C)[C@@H](O)CC[C@H]3[C@@H]3CCc4cc(O)ccc4[C@H]32)cc1`, the pIC50 in assay [1] was 4.33; in assay [2], 4.43; in [3], 4.49; in assay [4], 5.05; in [5], 4.63. Also, in assay [6], the outcome was Active.
Consider `COCOc1ccc2c(c1)CC[C@@H]1[C@@H]2[C@H](OC(=O)c2ccc(NC(=O)CN3CCN(C)CC3)cc2)C[C@]2(C)[C@@H](OCOC)CC[C@@H]12`, for which the pIC50 is 5.39 in assay [1]; 5.11 in [2]; 5.28 in assay [3]; 5.56 in assay [4]; 5.55 in [5]. Besides, the outcome in [6] and in assay [15] was Active. For the same compound, the Activity in [7] worked out at 21.47%; in [8] it was 34.82%; in assay [9], 41.9%; in assay [10], 14.63%; in [11], 34.57%; in [12], 51.41%. Further, the Activity result in assay [13] and in assay [17] was “Dose-dependent effect” each time. Also, the inhibition entry in assay [14] was “Dose-dependent effect”. In assay [16], the outcome was inactive.
As for `COc1ccc2c(c1)CC[C@@H]1[C@@H]2[C@H](OC(=O)c2ccc(NC(=O)CN(C)C)cc2)C[C@]2(C)[C@@H](OC)CC[C@@H]12`, the pIC50 in assay [1] was 4.46; in assay [2], 4.81; in assay [3] it was 5.16; in assay [4], 5.47; in assay [5], 5.19. Also, in assay [6], the outcome was Active.
For the compound `COc1cc2c(cc1OC)[C@@H]1[C@@H](CC2)[C@@H]2CC[C@H](OC)[C@@]2(C)C[C@H]1OC(=O)c1ccc(NC(=O)CN(C)C)cc1`, the pIC50 in [1] was 4.55; in [2] it was 5.20; in assay [3], 5.23; in [4], 5.75; in [5] it was 5.05. Moreover, in [6], the result was Active.
Take `CC/C(=C(\c1ccccc1)c1ccc(OCCN(C)C)cc1)c1ccccc1` [TAMOXIFEN]: the Activity in assay [6] was -60.1%. Further, the outcome in assay [18] was inactive.
`C[C@]12C[C@@H](OC(=O)c3ccc(NC(=O)CN4CCCC4)cc3)[C@@H]3c4ccc(O)cc4CC[C@H]3[C@@H]1CC[C@@H]2O`: the pIC50 was 4.46 in assay [1]; 4.76 in assay [2]; 4.44 in assay [3]; 4.68 in [4]; 4.41 in assay [5]. In addition, the result in assay [6] was Active.
